Reference: ChEMBL document CHEMBL2311361, “Diminutive effect on T and B-cell proliferation of non-cytotoxic α-santonin derived 1,2,3-triazoles: a report” (Eur J Med Chem, 2013)

Key:
[1] = Immunosuppressive activity in Balb/c mouse B cells assessed as inhibition of LPS-induced cell proliferation at 10^-6 M after 48 hrs by MTT assay; type: functional
In short: (§1)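 Spleens taken aseptically from Balb/c mice (18–22 g). Single-cell suspension made in incomplete RPMI, RBCs lysed with Tris-ammonium chloride, cells washed, resuspended in complete RPMI and checked for viability by trypan blue. Cells seeded at 1 × 10⁶ cells/mL. Compounds in DMSO tested at 1×10⁻⁴, 1×10⁻⁵ and 1×10⁻⁶ M, 48 h, 37 °C, 5% CO₂.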

[2] = Cytotoxicity against in Balb/c mouse T cells at 10^-5 M after 48 hrs by MTT assay; type: cell-based; conditions: t-cell, 10 µM; in short: as §1
[3] = Cytotoxicity against in Balb/c mouse B cells at 10^-6 M after 48 hrs by MTT assay; type: cell-based; conditions: 1 µM; in short: as §1
[4] = Cytotoxicity against in Balb/c mouse T cells at 10^-6 M after 48 hrs by MTT assay; type: cell-based; conditions: t-cell, 1 µM; in short: as §1
[5] = Cytotoxicity against in Balb/c mouse B cells at 10^-5 M after 48 hrs by MTT assay; type: cell-based; conditions: 10 µM; in short: as §1
[6] = Cytotoxicity against in Balb/c mouse B cells at 10^-4 M after 48 hrs by MTT assay; type: cell-based; conditions: 100 µM; in short: as §1
[7] = Immunostimulant activity in Balb/c mouse T cells assessed as inhibition of concanavalin A-induced cell proliferation at 10^-6 M after 48 hrs by MTT assay; type: functional; in short: as §1
[8] = Immunosuppressive activity in Balb/c mouse B cells assessed as inhibition of LPS-induced cell proliferation at 10^-4 M after 48 hrs by MTT assay; type: functional; in short: as §1
[9] = Immunosuppressive activity in Balb/c mouse T cells assessed as inhibition of concanavalin A-induced cell proliferation at 10^-5 M after 48 hrs by MTT assay; type: functional; in short: as §1
[10] = Immunosuppressive activity in Balb/c mouse T cells assessed as inhibition of concanavalin A-induced cell proliferation at 10^-4 M after 48 hrs by MTT assay; type: functional; in short: as §1
[11] = Cytotoxicity against in Balb/c mouse T cells at 10^-4 M after 48 hrs by MTT assay; type: cell-based; conditions: t-cell, 100 µM; in short: as §1
[12] = Immunosuppressive activity in Balb/c mouse B cells assessed as inhibition of LPS-induced cell proliferation at 10^-5 M after 48 hrs by MTT assay; type: functional; in short: as §1
[13] = Immunostimulant activity in Balb/c mouse T cells assessed as inhibition of concanavalin A-induced cell proliferation at 10^-5 M after 48 hrs by MTT assay; type: functional; in short: as §1
[14] = Immunosuppressive activity in Balb/c mouse T cells assessed as inhibition of concanavalin A-induced cell proliferation at 10^-6 M after 48 hrs by MTT assay; type: functional; conditions: for inhibition at 1 µM: Mus musculus, Balb/c, T-cell, 48 h; in short: as §1
[15] = Immunostimulant activity in Balb/c mouse T cells assessed as inhibition of concanavalin A-induced cell proliferation at 10^-4 M after 48 hrs by MTT assay; type: functional; conditions: for inhibition at 100 µM: Mus musculus, Balb/c, T-cell, 48 h; in short: as §1
[16] = Immunostimulant activity in Balb/c mouse B cells assessed as inhibition of LPS-induced cell proliferation at 10^-4 M after 48 hrs by MTT assay; type: functional; in short: as §1
[17] = Immunostimulant activity in Balb/c mouse B cells assessed as inhibition of LPS-induced cell proliferation at 10^-6 M after 48 hrs by MTT assay; type: functional; in short: as §1

Row | Structure (SMILES) | inhibition at 1 µM [1] [%] | Activity [2] | Activity [3] | Activity [4] | Activity [5] | Activity [6] | inhibition at 1 µM [7] [%] | inhibition at 100 µM [8] [%] | inhibition at 10 µM [9] [%] | inhibition at 100 µM [10] [%] | Activity [11] | inhibition at 10 µM [12] [%] | inhibition at 10 µM [13] [%] | inhibition (INH) [14] [%] | inhibition at 1 µM [14] [%] | inhibition (INH) [15] [%] | inhibition at 100 µM [15] [%] | inhibition at 100 µM [16] [%] | inhibition at 1 µM [17] [%]
1 | C#CCOc1cc(C)c2c(c1C)[C@@H]1OC(=O)[C@@H](C)[C@@H]1CC2 | 29.9 | Non-toxic | Toxic | Toxic | Non-toxic | Non-toxic | 24.4 | 36.8 | 1.21 | 12.2 | Non-toxic | 22.2 | – | – | – | – | – | – | –
2 | Cc1cc(OCc2cnnn2-c2cc(F)ccc2I)c(C)c2c1CC[C@H]1[C@H](C)C(=O)O[C@@H]21 | 20.8 | Non-toxic | Toxic | Toxic | Non-toxic | Toxic | – | 14.2 | 31.4 | – | Toxic | 24.2 | 10.8 | 17.5 | 21.4 | 19.16 | 19.2 | – | –
3 | Cc1cc(O)c(C)c2c1CC[C@H]1[C@H](C)C(=O)O[C@@H]21 | 23.1 | Non-toxic | Non-toxic | Non-toxic | Non-toxic | Non-toxic | – | – | 24.4 | – | Non-toxic | 23.9 | – | – | 20.7 | – | 80.5 | 18.8 | –
4 | Cc1cc(OCc2cnnn2-c2cccc(I)c2)c(C)c2c1CC[C@H]1[C@H](C)C(=O)O[C@@H]21 | 15.8 | Non-toxic | Non-toxic | Non-toxic | Non-toxic | Non-toxic | – | 15.8 | 20 | 3.15 | Non-toxic | 20 | – | – | 15.8 | – | – | – | –
5 | Cc1cc(OCc2cnnn2-c2ccc3c(c2)OCO3)c(C)c2c1CC[C@H]1[C@H](C)C(=O)O[C@@H]21 | 14.7 | Non-toxic | Non-toxic | Non-toxic | Non-toxic | Non-toxic | – | 32.6 | 45.3 | 29.5 | Non-toxic | 50.5 | – | – | 29.5 | – | – | – | –
6 | Cc1cc(OCc2cnnn2-c2ccc(Cl)nc2)c(C)c2c1CC[C@H]1[C@H](C)C(=O)O[C@@H]21 | – | Non-toxic | Toxic | Toxic | Non-toxic | Non-toxic | – | – | – | – | Non-toxic | 8.57 | 12.8 | – | 20.8 | – | 8.57 | 75.7 | 45.7
7 | Cc1cc(OCc2cnnn2-c2cccc(O)c2)c(C)c2c1CC[C@H]1[C@H](C)C(=O)O[C@@H]21 | 19.2 | Non-toxic | Toxic | Toxic | Non-toxic | Non-toxic | – | 9.16 | – | 10 | Non-toxic | 7.5 | 22.5 | – | 5.83 | – | – | – | –
8 | COc1ccc2cc(-n3nncc3COc3cc(C)c4c(c3C)[C@@H]3OC(=O)[C@@H](C)[C@@H]3CC4)ccc2c1 | 25.6 | Non-toxic | Non-toxic | Non-toxic | Non-toxic | Non-toxic | – | 28.2 | 95.1 | 93.9 | Non-toxic | 94 | – | – | 93.9 | – | – | – | –
9 | CC(=O)Nc1ccc(-n2nncc2COc2cc(C)c3c(c2C)[C@@H]2OC(=O)[C@@H](C)[C@@H]2CC3)cc1 | 25 | Non-toxic | Toxic | Toxic | Non-toxic | Toxic | – | – | – | – | Toxic | 15 | 13.3 | – | 20 | – | 27.5 | 16.7 | –
10 | CC1=C2[C@H]3OC(=O)[C@@H](C)[C@@H]3CC[C@@]2(C)C=CC1=O [SANTONIN] | 23.1 | Non-toxic | Non-toxic | Non-toxic | Non-toxic | Non-toxic | – | -36.8 | – | -6.09 | Non-toxic | 25.6 | 3.65 | – | -40.2 | – | – | – | –
11 | Cc1cc(OCc2cnnn2-c2ccc(C=O)cc2)c(C)c2c1CC[C@H]1[C@H](C)C(=O)O[C@@H]21 | 24.2 | Non-toxic | Non-toxic | Non-toxic | Non-toxic | Non-toxic | – | 35 | 6.66 | 20.8 | Non-toxic | 22.5 | – | – | 5.83 | – | – | – | –
12 | Cc1cc(OCc2cnnn2-c2cccc(Br)c2COc2cccc(Br)c2)c(C)c2c1CC[C@H]1[C@H](C)C(=O)O[C@@H]21 | 24.2 | Non-toxic | Toxic | Toxic | Non-toxic | Non-toxic | – | 17.5 | – | – | Non-toxic | 16.7 | – | – | 14.2 | – | 2.5 | – | –
13 | Cc1cc(OCc2cnnn2-c2c(Br)ccc(I)c2F)c(C)c2c1CC[C@H]1[C@H](C)C(=O)O[C@@H]21 | 8.57 | Non-toxic | Non-toxic | Non-toxic | Non-toxic | Non-toxic | – | 11.4 | – | – | Non-toxic | 50 | – | – | – | – | – | – | –
14 | Cc1cc(OCc2cnnn2-c2cccc(C(N)=O)c2)c(C)c2c1CC[C@H]1[C@H](C)C(=O)O[C@@H]21 | 44.2 | Non-toxic | Non-toxic | Non-toxic | Non-toxic | Non-toxic | – | 8.42 | 29.5 | 6.31 | Non-toxic | 36.8 | – | – | 28.4 | – | – | – | –
15 | Cc1cc(OCc2cnnn2-c2ccccc2C(F)(F)F)c(C)c2c1CC[C@H]1[C@H](C)C(=O)O[C@@H]21 | – | Non-toxic | Non-toxic | Non-toxic | Non-toxic | Non-toxic | – | 11.4 | 30 | 22.9 | Non-toxic | 31.4 | – | – | 7.14 | – | – | – | 62.9
16 | Cc1ccc(I)cc1-n1nncc1COc1cc(C)c2c(c1C)[C@@H]1OC(=O)[C@@H](C)[C@@H]1CC2 | 34.7 | Non-toxic | Non-toxic | Non-toxic | Non-toxic | Non-toxic | – | 16.8 | 20 | 15.8 | Non-toxic | 14.7 | – | – | 15.8 | – | – | – | –
17 | COc1cc(-n2nncc2COc2cc(C)c3c(c2C)[C@@H]2OC(=O)[C@@H](C)[C@@H]2CC3)cc(OC)c1OC | 16.8 | Non-toxic | Non-toxic | Non-toxic | Non-toxic | Non-toxic | – | 14.7 | 14.7 | 16.8 | Non-toxic | 26.3 | – | – | 20 | – | – | – | –
